According to ChEMBL document CHEMBL1139819, “Cyanopyridyl containing 1,4-dihydroindeno[1,2-c]pyrazoles as potent checkpoint kinase 1 inhibitors: improving oral biovailability” (Bioorg Med Chem Lett, 2007):

Tests used:
HeLa = test: Antiproliferative activity against HeLa cells assessed as […] by MTS assay; format: functional, cell-based; conditions: Homo sapiens
Method in brief: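 MTS proliferation assay in HeLa cells. […] For the combination, the regression baseline was set to the inhibition given by 150 nM doxorubicin alone. The combo/single EC50 ratio indexes potentiation.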

[1] = Antiproliferative activity against H1299 cells assessed as reduction in G2/M cell population by FACS assay; format: functional, cell-based; conditions: Homo sapiens, NCI-H1299
Method in brief: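 Cell cycle analysis by FACS in H1299 cells. EC50 is the inhibitor concentration that halves the G2/M population induced by 500 nM doxorubicin (combo). It was also measured without doxorubicin (single).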

[2] = biological target: T1, Serine/threonine-protein kinase Chk1 (Homo sapiens, UniProt O14757); test: Inhibition of recombinant CHK1
T1 sequence (O14757 whole entry): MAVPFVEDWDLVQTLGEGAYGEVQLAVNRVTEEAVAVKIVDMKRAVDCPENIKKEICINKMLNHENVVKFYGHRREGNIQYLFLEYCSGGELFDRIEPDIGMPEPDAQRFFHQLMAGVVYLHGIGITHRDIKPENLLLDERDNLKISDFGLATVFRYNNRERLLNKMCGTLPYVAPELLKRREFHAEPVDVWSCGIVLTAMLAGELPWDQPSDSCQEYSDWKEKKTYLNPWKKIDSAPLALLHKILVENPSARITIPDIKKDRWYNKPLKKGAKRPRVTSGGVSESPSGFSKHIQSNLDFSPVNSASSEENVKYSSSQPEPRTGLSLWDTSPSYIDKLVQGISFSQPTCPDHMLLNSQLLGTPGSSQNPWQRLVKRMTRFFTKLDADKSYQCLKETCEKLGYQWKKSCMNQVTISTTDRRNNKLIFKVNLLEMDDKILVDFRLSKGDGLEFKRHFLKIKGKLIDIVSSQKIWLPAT
Method in brief: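 Substrate is 5 µM human biotinylated Cdc25c peptide. Buffer is 25 mM Hepes pH 7.4, 10 mM MgCl2, Triton X-100, 0.5 mM DTT. ATP at 5 µM plus 33P-ATP, with 2% DMSO. Run 30 min at room temperature, stopped with NaCl/EDTA, then 33P incorporation captured on a Flash Plate.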

[3] = AUC in mouse at 10 mg/kg, po; format: ADME, organism-based; design: dose 10 mg/kg, route oral; conditions: plasma
Method in brief: (§1)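 Oral dosing in mice at 10 mg/kg. Plasma exposure read as AUC and Cmax.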

[4] = Dissociation constant, pKa of the compound; format: physicochemical
[5] = AUC in mouse at 10 mg/kg, ip; format: ADME, organism-based; design: dose 10 mg/kg, route intraperitoneal; conditions: plasma
Method in brief: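 Mice dosed intraperitoneally at 10 mg/kg. Vehicle is 2.5% EtOH, 5% Tween 80, 25% PEG400 in PBS, or for some entries 10% NMP, 20% Solutol, 70% PBS. Plasma exposure is given as AUC.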

[6] = Cmax in mouse at 10 mg/kg, po; format: ADME, organism-based; design: dose 10 mg/kg, route oral; conditions: in vivo; method in brief: as §1
[7] = Oral bioavailability in mouse at 10 mg/kg; format: ADME, organism-based; conditions: in vivo
[8] = Volume of distribution in mouse at 3.0 mg/kg, iv; format: ADME, organism-based; design: dose 3 mg/kg, route intravenous; conditions: in vivo
Mus musculus = test: AUC in mouse at 3.0 mg/kg, iv; format: ADME, organism-based, Plasma; design: dose 3 mg/kg, route intravenous; conditions: in vivo
[9] = Half life in mouse at 3.0 mg/kg, iv; format: ADME, organism-based; design: dose 3 mg/kg, route intravenous; conditions: in vivo
[10] = AUC in Nu/Nu mouse at 10 mg/kg/day, po in phosal; format: ADME, organism-based; design: route oral; conditions: plasma
Method in brief: (§2)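 Oral dosing in Nu/Nu mice at 10, 25 or 50 mkd in one of two vehicles, NMP or Phosal.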

[11] = AUC in Nu/Nu mouse at 25 mg/kg/day, po in phosal; format: ADME, organism-based; design: route oral; conditions: plasma; method in brief: as §2
[12] = AUC in Nu/Nu mouse at 25 mg/kg/day, po in NMP; format: ADME, organism-based; design: route oral; conditions: plasma; method in brief: as §2
[13] = AUC in Nu/Nu mouse at 50 mg/kg/day, po in NMP; format: ADME, organism-based; design: route oral; conditions: plasma; method in brief: as §2
[14] = AUC in Nu/Nu mouse at 50 mg/kg/day, po in phosal; format: ADME, organism-based; design: route oral; conditions: plasma; method in brief: as §2
[15] = AUC in Nu/Nu mouse at 10 mg/kg/day, po in NMP; format: ADME, organism-based; design: route oral; conditions: plasma; method in brief: as §2

| Structure (SMILES) | EC50 (HeLa) [nM] | IC50 [2] [nM] | pKa [4] | AUC [5] [ng·h/mL] | further results |
| --- | --- | --- | --- | --- | --- |
| COc1cc2c(cc1OC)-c1n[nH]c(-c3ccc(-c4ccc(O)cc4)cc3)c1C2 | > 59000 | – | – | – | EC50 [1]: > 10000 nM |
| COc1cc2c(cc1OCCN1CCOCC1)Cc1c(-c3ccc(C#N)nc3)n[nH]c1-2 | – | 3.8 | – | – | – |
| N#Cc1ccc(-c2n[nH]c3c2Cc2ccc(OCCCN4CCCOCC4)cc2-3)cn1 | 5400 | 0.92 | 9.1 | – | AUC [3]: 31 ng·h/mL |
| N#Cc1ccc(-c2n[nH]c3c2Cc2ccc(OCCCN4CCCCC4)cc2-3)cn1 | 4000 | 2.6 | 9.1 | – | – |
| COc1cc2c(cc1OCCO)Cc1c(-c3ccc(C#N)nc3)n[nH]c1-2 | – | 3.1 | – | 300 | – |
| COc1cc2c(cc1OCCN1CCOCC1)-c1[nH]nc(-c3ccc(C#N)nc3)c1C2 | – | 3 | – | 930 | – |
| N#Cc1ccc(-c2n[nH]c3c2Cc2ccc(OCCCC4CCNCC4)cc2-3)cn1 | 2700 | 1 | 11 | – | – |
| N#Cc1ccc(-c2n[nH]c3c2Cc2ccc(OCCCN4CCOCC4)cc2-3)cn1 | > 59000 | 3.2 | – | 2600 | Cmax [6]: 660 nM; bioavailability [7]: 44%; Vd [8]: 7.6 L/kg; AUC (Mus musculus): 2000 ng·h/mL; AUC [3]: 3000 ng·h/mL; half-life [9]: 1.4 h |
| COc1cc2c(cc1OCCc1scnc1C)-c1[nH]nc(-c3ccc(C#N)nc3)c1C2 | – | 1.1 | – | – | – |
| N#Cc1ccc(-c2n[nH]c3c2Cc2ccc(OCCCc4cccs4)cc2-3)cn1 | > 59000 | 52 | 1.6 | – | – |
| Cc1ncsc1CCOc1ccc2c(c1)-c1[nH]nc(-c3ccc(C#N)nc3)c1C2 | 7600 | 6.4 | 3.3 | – | – |
| N#Cc1ccc(-c2n[nH]c3c2Cc2ccc(OCCCCCN4CCOCC4)cc2-3)cn1 | 8100 | 1.4 | – | – | – |
| N#Cc1ccc(-c2n[nH]c3c2Cc2ccc(NCCN4CCOCC4)cc2-3)cn1 | > 59000 | 7 | – | – | – |
| N#Cc1ccc(-c2n[nH]c3c2Cc2ccc(NC(=O)CCN4CCOCC4)cc2-3)cn1 | 33000 | 16 | – | – | – |
| N#Cc1ccc(-c2n[nH]c3c2Cc2ccc(OCCN4CCOCC4)cc2-3)cn1 | > 59000 | – | 5.7 | 5700 | – |
| CC(=O)N1CCN(CCCCOc2ccc3c(c2)-c2[nH]nc(-c4ccc(C#N)nc4)c2C3)CC1 | 33000 | 1.5 | 6.9 | 2200 | – |
| N#Cc1ccc(-c2n[nH]c3c2Cc2ccc(CCCCN4CCOCC4)cc2-3)cn1 | 9700 | 1.2 | – | – | – |
| N#Cc1ccc(-c2n[nH]c3c2Cc2cc(OCCCN4CCOCC4)ccc2-3)cn1 | > 59000 | 6.4 | – | – | – |
| N#Cc1ccc(-c2n[nH]c3c2Cc2ccc(OCCCn4ccnc4)cc2-3)cn1 | > 59000 | 1.1 | 7.2 | – | – |
| COc1cc2c(cc1OC)-c1[nH]nc(-c3ccc(C#N)nc3)c1C2 | > 59000 | – | – | – | EC50 [1]: > 10000 nM |
| CN1CCN(CCCOc2ccc3c(c2)-c2[nH]nc(-c4ccc(C#N)nc4)c2C3)CC1 | 6200 | 1.5 | 9.1 | – | – |
| N#Cc1ccc(-c2n[nH]c3c2Cc2ccc(OCCCCN4CCOCC4)cc2-3)cn1 | 21000 | 0.75 | – | 10400 | Cmax [6]: 770 nM; AUC [10]: 5000 ng·h/mL; AUC [11]: 15000 ng·h/mL; bioavailability [7]: > 50%; Vd [8]: 6.9 L/kg; AUC [12]: 12000 ng·h/mL; AUC [13]: 25000 ng·h/mL; AUC (Mus musculus): 2100 ng·h/mL; AUC [14]: 32000 ng·h/mL; AUC [15]: 6000 ng·h/mL; AUC [3]: > 3300 ng·h/mL; half-life [9]: 1.4 h |
| N#Cc1ccc(-c2n[nH]c3c2Cc2cc(OCCN4CCOCC4)ccc2-3)cn1 | > 59000 | 6.5 | – | – | – |
| COc1cc2c(cc1OCc1ccccn1)Cc1c(-c3ccc(C#N)nc3)n[nH]c1-2 | – | 3.7 | – | 470 | – |
| COc1cc2c(cc1OCCc1scnc1C)Cc1c(-c3ccc(C#N)nc3)n[nH]c1-2 | – | 2.5 | – | – | – |
| COc1cc2c(cc1OCCO)-c1[nH]nc(-c3ccc(C#N)nc3)c1C2 | – | 2.6 | – | – | – |
| N#Cc1ccc(-c2n[nH]c3c2Cc2ccc(OCCOCCN4CCOCC4)cc2-3)cn1 | 29000 | 1.8 | 6.1 | 1700 | – |
| C[C@@H]1CN(CCCOc2ccc3c(c2)-c2[nH]nc(-c4ccc(C#N)nc4)c2C3)C[C@H](C)O1 | > 52000 | 1 | 6.1 | 3000 | – |
